Source: PubChem
Sampled rows, rich in hits. Any-hit rate of the full collection: about 4.5%.
TAAR1 antagonist = antagonists of human TAAR1 | CHO RD-HGA16 TAAR1, Fluo-8 calcium fluorescence, antagonist | Q96RJ0 | inhibition, % at 3 µM | 1.5% of 360,000 active;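 active means inhibition above a per-plate cutoff, the mean inhibition of test compounds on that plate plus 3 SD, cut at about 49% in these data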;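 further: 0% = DMSO plus EC80 beta-PEA response and 100% = DMSO alone without agonist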
Target sequence (Q96RJ0 whole entry, looked up): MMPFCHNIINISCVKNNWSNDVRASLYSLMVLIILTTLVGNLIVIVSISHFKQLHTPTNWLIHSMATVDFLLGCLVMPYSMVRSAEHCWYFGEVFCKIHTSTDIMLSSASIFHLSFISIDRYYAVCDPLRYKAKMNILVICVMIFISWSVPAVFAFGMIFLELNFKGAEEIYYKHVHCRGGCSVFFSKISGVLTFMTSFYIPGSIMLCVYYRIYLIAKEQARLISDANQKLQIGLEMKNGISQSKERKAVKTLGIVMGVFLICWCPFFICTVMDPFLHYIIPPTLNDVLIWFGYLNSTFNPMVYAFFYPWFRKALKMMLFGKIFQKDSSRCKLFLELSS
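Test system – hTAAR1-expressing CHO RD-HGA16 cells, Gα16-coupled · Also added – β-PEA at EC80 concentration, post-compound challenge · Compound – 3 µM, single point · Incubation – dye loading 75 min at 37 °C, then 30 min room temperature · Measured by – Fluo-8 intracellular calcium dye fluorescence, real-time kinetic reads · Benchmarks – vehicle and agonist controls · Replicates – singlicate, one well per test compound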
TAAR1 ag = agonists of human TAAR1; CHO RD-HGA16 TAAR1, Fluo-8 calcium fluorescence; vehicle wells 0%, saturating PEA agonist 100%; activation, % at 3 µM; 0.99% of 360,000 active; Q96RJ0;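 active means activation above the mean activation of all test compounds in the run plus 3 SD, cut at about 38% in these data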
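Assay system: CHO-derived RD-HGA16 cells with stable Gα16 and human TAAR1; timing: 17-24 h seeding, 75 min 37 °C dye, 30 min RT; read-out: % activation from peak over basal fluorescence ratio, DMSO-to-PEA scaled; measured by: kinetic Fluo-8 calcium fluorescence; benchmarks: low control DMSO, high control PEA (EC100); doses: 3 µM single concentration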
GPR7 antagonist = antagonists of human GPR7 (neuropeptides B/W receptor 1); P48145; GPR7-expressing cells, fluorescence antagonist assay; inhibition, % at 4.4 µM; 1.1% of 290,000 active; AID 1861; in the data active means inhibition above about 16%, passing the limit was not always enough;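 further: cells stimulated with the agonist NPW; 0% = agonist with vehicle and 100% = vehicle without agonist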
CHO parental Ca = signal in parental CHO cells, OX1R antagonist counter-screen. inhibition, % at 5.6 µM. AID 463079. 0.63% of 330,000 active. parental CHO-K1, ATP-induced calcium, Fluo-8 fluorescence;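 active means inhibition above that plate's mean sample inhibition plus 3 SD, cut at about 26% in these data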;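 further: 0% = ATP-challenged DMSO wells and 100% = DMSO wells without ATP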
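Material: Parental CHO cells | Reagent: ATP | Compound dosing: Single nominal dose of 5.6 µM per compound | Detection: Intracellular calcium via Fluo-8 no-wash fluorescent dye | Read-out: % inhibition of ATP-induced calcium mobilization | Benchmarks: Low control ATP plus DMSO, high control DMSO only | Replicates: Singlicate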
OX1R antag-1 = antagonists of human orexin 1 receptor; 0.43% of 330,000 active; inhibition, % at 5 µM; CHO/OX1R cells, Fluo-8 calcium fluorescence, orexin A; O43613;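 active means inhibition above its plate's threshold, mean inhibition of all tested compounds on the plate plus 3 SD, cut at about 37% in these data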;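 further: 0% = orexin A challenge wells and 100% = SB-334867-A antagonist wells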
OX1R antag-2 = antagonists of human orexin 1 receptor (OX1R). O43613. OX1R-expressing cells, FRET antagonist read-out. inhibition, % at 6.6 µM. 1.8% of 330,000 active. AID 485270; in the data active means inhibition mostly above about 38%, no sharp cut-off; inactive means mostly below about 40%;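 further: 0% = agonist challenge alone and 100% = reference antagonist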
* hit, by the source's call; x = no result given.

SMILES	TAAR1 antagonist	TAAR1 ag	GPR7 antagonist	CHO parental Ca	OX1R antag-1	OX1R antag-2
Cc1ncc(CO)c(/C=N/NC(=O)c2ccc(O)cc2)c1O	-13	1	2	0	6	3
Cc1c(Nc2cc(N3CCOCC3)c3nonc3c2[N+](=O)[O-])c(=O)n(-c2ccccc2)n1C	x	x	2	5	-3	21
CCC(C)N(Cc1ccc(OC)cc1OC)S(=O)(=O)c1cc(Br)ccc1Br (stereo not drawn)	11	0	x	x	x	x
Nc1nc(CSc2nc3ccccc3s2)nc(Nc2ccccc2)n1	x	x	-12	-30	60*	92*
O=S(=O)(Nc1cccc(-n2cnnn2)c1)c1ccccc1C(F)(F)F	-5	0	-14	2	3	11
CC(C)C[C@H]1COc2cccc(N3CCOCC3)c2S(=O)(=O)N1	-5	-1	x	x	x	x
O=c1c(O)c(-c2cccs2)oc2ccccc12	27	45*	0	49*	19	24
Cc1nnc(NC(=O)CSc2nnc(CNC(=O)c3ccccc3F)n2C(C)C)s1	5	1	x	x	x	x
O=C(O)c1cccc(N2C(=O)c3ccc4c5c(ccc(c35)C2=O)C(=O)N(c2cccc(C(=O)O)c2)C4=O)c1	-4	-1	2	14	-8	74*
C[C@@H]1OC(C2CCCCC2)N(C)[C@H]2C[C@H]3c4[nH]c5c(-c6ccccc6)cccc5c4CCN3C(=O)[C@@H]12 (stereo partly drawn)	34	1	x	x	x	x
COc1ccc(CCNC(=O)c2cc3c(=O)n4ccccc4nc3n(CCCN3CCOCC3)c2=N)cc1	-15	2	15	-15	-20	51*
CCN(CCc1ccccc1)c1ccc2c(c1)C1CC2CCN1Cc1ccccc1 (stereo not drawn)	-1	7	x	x	x	x
COc1ccc(NC(=O)c2cc3c(=O)n(C)c4ccccc4c3n2C)cc1Cl	2	0	-13	-9	-31	4
COc1cccc(-c2nc(NCc3ccccc3)c3ccccc3n2)c1O	5	0	-17	-1	-9	37*
O=C(Nc1ccc(NC(=O)c2ccc(Cl)cc2Cl)cc1)c1cccs1	-5	7	-7	-3	-15	10
COc1ccc(C(CNC(=O)C(C)Sc2ccccc2)N2CCOCC2)cc1 (stereo not drawn)	7	2	x	x	x	x
CN1C(=O)[C@@]2(C3=C(CCCC3=O)OC3=C2C(=O)CC(C)(C)C3)c2ccccc21	-18	0	x	x	x	x
CC1CCCC(NC(=O)COC(=O)c2cc3ccccc3oc2=O)C1C (stereo not drawn)	-21	1	x	-16	-20	8
O=C(N/N=C/c1ccc(Cl)cc1)c1ccc2nc[nH]c2c1	53*	18	x	x	x	x
O=C(Nc1ccc(-c2csc(Nc3ccccc3)n2)cc1)c1cccc(C(F)(F)F)c1	52*	5	x	-5	-29	15
N#C/C(=C/c1ccc(O)c(O)c1)C(=O)NCc1ccc(Cl)cc1	6	48*	0	-3	11	20
NC(=O)c1ccsc1NC(=O)COC(=O)c1ccccn1	9	-1	x	-2	11	0
COc1ccc2c(c1)C(C)=CC(C)(C)N2S(=O)(=O)c1ccc(Br)cc1	10	0	29*	-6	-12	4
CC1(C)N([O-])C(c2cccs2)=C[N+]1=O	-9	4	0	29*	-5	7
N#Cc1c(-c2ccccc2)nc(SCC(=O)N2c3ccccc3Sc3ccccc32)[nH]c1=O	10	14	-8	-5	-15	76*
SMILES	TAAR1 antagonist	TAAR1 ag	GPR7 antagonist	CHO parental Ca	OX1R antag-1	OX1R antag-2
COc1cc(/C=C/c2[nH]c(=O)[nH]c(=O)c2[N+](=O)[O-])cc([N+](=O)[O-])c1O	-15	4	0	-12	-12	63*
CCCN(S(=O)(=O)c1ccccc1F)S(=O)(=O)c1ccccc1Br	-4	-2	-14	-10	14	68*
CSc1nccc(NC(=O)c2cccc(Br)c2)n1	8	48*	23	-21	-29	21
CC1(Cc2c(Cl)cccc2Cl)C(=O)Nc2cc(-c3ccccc3Cl)ccc21 (stereo not drawn)	-1	0	x	x	x	x
O=C(Nc1ccccc1Cl)C1CCCN(S(=O)(=O)c2ccc(F)cc2)C1 (stereo not drawn)	7	5	11	-17	-22	16
COc1ccccc1C(c1nnnn1Cc1ccccc1)N1CCN(C2CCCC2)CC1 (stereo not drawn)	-3	6	8	-17	-30	11
S=C(NCCc1ccccc1)Nc1cccc2cnccc12	6	51*	7	52*	26	44
C=CC[C@@H](CC(=O)N[C@H](CO)Cc1ccccc1)C(=O)N[C@H](COC(=O)[C@@H](CC=C)CC(=O)OC(C)(C)C)Cc1c[nH]c2ccccc12	65*	22	x	61*	84*	-1
O=C(OCCN1C(=O)c2cccc3c(N4CCOCC4)ccc(c23)C1=O)c1ccc(Cl)cc1Cl	38	27	16	22	5	10
CCc1noc(C)c1C(=O)N1CCSC1=Nc1cccc(Cl)c1C	-18	0	-3	-25	-27	18
COC(=O)[C@]12C[C@H](CC(=O)NCc3ccc(C)o3)C(=O)N(Cc3ccccc3)C1=C[C@H](C(C)C)O[C@@H]2C1CC1	-20	-1	x	x	x	x
COc1cc(/C=C(\C#N)c2nc3ccccc3[nH]2)ccc1OC(=O)c1ccco1	18	11	2	2	14	71*
COc1ccc2cc3cc(C(=O)NCCc4ccc(OC)c(OC)c4)oc3nc2c1	45	16	-4	-22	-21	43
CCOC(=O)c1nn(-c2ccc(C)cc2)c(=O)c2c(N)scc12	-2	10	-9	-18	-17	77*
COc1cc(/C=N/NC(=O)Cc2ccccc2)ccc1Oc1ccc([N+](=O)[O-])cc1[N+](=O)[O-]	-10	5	-8	29*	-9	14
CNC(=O)c1c(NC(=O)c2cccc(C)c2)sc2c1CCC2	-16	3	14	-20	-18	44*
COC(=O)c1cc2c(c3c4cc(F)ccc4n(S(=O)(=O)c4cccc(C)c4)c13)C(=O)N(Cc1ccccc1OC)C2	-4	0	x	x	x	x
CCOC(=O)N1CCC(=NNc2ccc(S(N)(=O)=O)cc2[N+](=O)[O-])CC1	-10	5	-8	-2	-2	59*
Cc1ccc2c(c1)C(=O)C(=O)N2CCOc1ccccc1	-2	0	33*	-1	-7	20
